# High-throughput results as filed in PubChem.
# TCR-CD3 inh – inhibitors of human TCR-CD3 interaction | actives 0.37% (n = 360,000) | TAMRA-labeled TCR probe fluorescence, biochemical | inhibition, % at 9.4 µM;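 note: recombinant mutant TCR 2C K166C tagged with TAMRA read by polarization; 0% = receptor in buffer alone and 100% = receptor with positive control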
# SIAE inh – blocks human sialic acid acetylesterase | inhibition, % at 9.66 µM | actives 0.69% (n = 370,000) | Q9HAT2 | SIAE FP-Rh probe binding, fluorescence polarization;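 active = inhibition above a cutoff: mean of compounds within the control limits plus 3 SD of those, cut at about 17% in these data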;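 note: 0% = plate median of compound wells and 100% = probe without SIAE protein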
# mABHD4 FP – ABHD4 (mouse) inhibition, primary FP screen; actives 0.54% (n = 370,000); inhibition, % at 8.92 µM; AID 720543; purified mABHD4, FP-Rh probe fluorescence polarization; Q8VD66;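 active = inhibition exceeding the mean over every tested compound plus 3 SD, cut at about 30% in these data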;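 note: 0% = plate median of compound wells and 100% = S159A mutant with DMSO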
#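 Assay system: mABHD4 protein; medium: HEPES pH 7.0, NaCl, Pluronic buffer; dosing: 8.92 µM, single dose; schedule: 45 min + 60 min at 25 °C; signal: FP readout, ex 525 nm / em 598 nm; read-out: normalized percent inhibition of probe labeling; repeats: single replicate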
# PRMT1 FP inh – inhibitors of human PRMT1; Q99873; recombinant PRMT1, activity-based probe fluorescence polarization; inhibition, % at 2.79 µM; actives 1.3% (n = 370,000); AID 652257;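 active = inhibition above about 21% made by adding two undisclosed values, limit read from the data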
# Target sequence (Q99873 whole entry, looked up): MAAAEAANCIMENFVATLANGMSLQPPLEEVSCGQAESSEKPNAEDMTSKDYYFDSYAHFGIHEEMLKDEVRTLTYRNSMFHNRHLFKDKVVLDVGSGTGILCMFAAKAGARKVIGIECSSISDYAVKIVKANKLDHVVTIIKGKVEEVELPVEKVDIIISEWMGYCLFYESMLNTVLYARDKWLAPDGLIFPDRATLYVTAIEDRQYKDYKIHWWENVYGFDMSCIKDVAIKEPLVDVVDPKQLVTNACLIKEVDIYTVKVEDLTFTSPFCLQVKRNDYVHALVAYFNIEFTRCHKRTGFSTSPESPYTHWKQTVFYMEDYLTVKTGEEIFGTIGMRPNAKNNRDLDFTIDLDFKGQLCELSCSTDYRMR
# HTRA1 inh – inhibitors of human serine peptidase HTRA1; Q92743; inhibition, % at 5.96 µM; recombinant HTRA1, FP-rhodamine activity-based probe, fluorescence polarization; AID 504803; actives 0.5% (n = 340,000); in the data active = inhibition above about 36%;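 note: 0% = enzyme with DMSO and 100% = wells lacking enzyme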
# BSA TAMRA ctr – interferes with TAMRA-BSA probe, flagging TCR-CD3 hits; shares compounds with TCR-CD3 inh; TAMRA-labeled BSA probe fluorescence counterscreen; inhibition, % at 9.4 µM; actives 10% (n = 1,200); AID 652035; in the data active = inhibition above about 23%;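 note: 0% = buffer low control and 100% = reference high control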
# TCR-CD3 inh conf – confirmation of human TCR-CD3 interaction inhibitors. shares compounds with TCR-CD3 inh. TAMRA-labeled TCR probe fluorescence binding assay. inhibition, % at 9.4 µM. actives 48% (n = 1,200)
# PRMT1 confirm – PRMT1 (human) inhibition, FP confirmation. shares compounds with PRMT1 FP inh. recombinant His-PRMT1, activity-based probe fluorescence polarization. inhibition, % at 2.79 µM. actives 42% (n = 3,300);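 active = mean inhibition across replicates above the hit cutoff derived for the earlier primary screen, cut at about 22% in these data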
# Starred values were filed as active, the others as inactive; . = no result shown. The list is not random: actives were taken first. Their share in the collection is about 2.6%. Cut-off read from the data, not from the text of the source, unless noted: active = inhibition above about 19%; inactive = the rest.
SMILES,TCR-CD3 inh,SIAE inh,mABHD4 FP,PRMT1 FP inh,HTRA1 inh,BSA TAMRA ctr,TCR-CD3 inh conf,PRMT1 confirm
Cc1ccc(C)c(N(CC(=O)Nc2ccc(-c3nc4ccc(C)cc4s3)cc2)S(C)(=O)=O)c1,19.8*,-4.9,-3.8,0.3,-50.6,8.8,14.6,.
CCN(CC)C(=O)CC[C@@H]1CC[C@]2(CCCN(C(=O)c3ccco3)C2)O1,.,11.0,-0.3,1.9,.,.,.,.
Cc1c(Cl)cccc1NC(=S)N1CCc2ccccc2C1,1.7,4.3,0.3,-2.2,-5.2,.,.,.
O=C(CSc1nnc(COc2ccccc2)n1-c1ccc(Cl)cc1)Nc1ccccc1-c1ccccc1,.,-3.9,-12.9,-11.5,.,.,.,.
Cc1nc2sccn2c(=O)c1S(=O)(=O)NCc1ccccc1,-4.5,-4.9,3.1,0.6,3.6,.,.,.
COc1cccc(NC(=O)CN(C)C(=O)/C=C/c2cn(-c3ccccc3)nc2-c2ccc(C)cc2)c1,36.1*,-121.6,-94.8,1.5,-113.6,32.3*,62.9*,.
CN1CCN(C(=O)c2cc3c(c(-c4cccc(-c5cccnc5)c4)n2)[C@@H](CCO)N(C(=O)CC2CC2)C3)CC1,25.1*,3.0,-9.2,2.9,.,0.9,0.4,.
COc1ccc(NS(=O)(=O)c2cccc(C(=O)NNC(=O)c3ccccc3O)c2)cc1,27.6*,-2.0,16.4,1.8,19.6,-15.5,16.5,.
Cc1nnc(NC(=O)CSc2nnc(CC(=O)Nc3ccccc3F)n2C)s1,65.7*,-2.1,7.0,-0.9,-2.4,2.1,2.7,.
COc1ccccc1NC(=O)c1c(Nc2ccccc2C)sc(C(=O)Nc2cccc(Cl)c2)c1N,20.9*,-70.9,-71.3,-2.9,-66.1,6.5,11.7,.
Cn1ccc2c(N3CCCCCC3)cc3c(c21)C1CCC3O1 (stereo not given),21.5*,7.9,12.7,4.0,.,0.8,1.9,.
c1coc(-c2nnc(-c3ccco3)nn2)c1,28.1*,13.6,26.8,46.5*,10.5,-10.0,16.4,.
COc1ccc(NC(=O)N(C)[C@H]2C[C@H]3c4[nH]c5c(-c6cccc(C)c6)cccc5c4CCN3C(=O)[C@H]2[C@H](C)O)cc1,.,7.5,-4.2,-4.6,.,.,.,.
Fc1ccccc1NC(=S)NC1CCCC1,3.0,0.6,0.1,-3.2,1.6,.,.,.
OCCN1CCN(C(=S)c2ccc(Cl)c(Cl)c2)CC1,5.5,-1.1,10.8,78.0*,12.7,.,.,77.8*
O=C(NCc1ccc2c(c1)OCO2)c1ccco1,2.6,10.2,3.1,-3.6,-7.8,.,.,.
CCN(CC)CCCNC(=O)/C=C/C(=O)O,-3.6,1.8,-0.1,27.3*,0.5,.,.,-1.0
Cc1ccc(NC(=O)NNC(=O)c2cc3ccccc3cc2O)cc1C,20.6*,0.5,6.0,2.6,20.9,-4.1,16.8,.
CCOC(=O)N1CCN(C(=O)C[C@@H]2C(=O)N(Cc3ccc(OC)cc3)/C3=C/CCCCC[C@@]32C(=O)OCC)CC1,.,1.1,5.4,-2.5,.,.,.,.
CCc1ccc(N2CC(C(=O)N/N=C/c3cc([N+](=O)[O-])ccc3O)CC2=O)cc1 (stereo not given),31.2*,-3.1,2.5,4.0,.,-8.9,26.3*,.
Cc1ccc(-n2c(COc3ccccc3)nnc2SCC(=O)Nc2ccccc2-c2ccccc2)cc1,.,-11.3,-20.1,-1.2,.,.,.,.
CCOC(=O)C1CCN(C(=O)Nc2ccc3nccnc3c2)CC1,-3.7,4.9,8.5,1.3,4.2,.,.,.
CCOC(=O)[C@@]12CCCC3=C1N(CCC3)C(=O)[C@H]2CC(=O)NCCCCc1ccccc1,.,-2.2,-3.4,2.1,.,.,.,.
C[C@H]1COc2cccc(N3CCCC3)c2S(=O)(=O)N1C,.,-4.2,7.4,-1.1,.,.,.,.
